Only some compounds are listed: those with a hit (about 2.5% of all), similar ones and a draw of the others.
SENP8 block-1 – blocks the human protease SENP8; Q96LD8; purified SENP8, Z-RLRGG-aminoluciferin cleavage, luminescence; inhibition, % at 10 µM; 330,000 tested, 1.2% active; AID 2540; in the data active means inhibition above about 50%
Target sequence (Q96LD8 whole entry, looked up): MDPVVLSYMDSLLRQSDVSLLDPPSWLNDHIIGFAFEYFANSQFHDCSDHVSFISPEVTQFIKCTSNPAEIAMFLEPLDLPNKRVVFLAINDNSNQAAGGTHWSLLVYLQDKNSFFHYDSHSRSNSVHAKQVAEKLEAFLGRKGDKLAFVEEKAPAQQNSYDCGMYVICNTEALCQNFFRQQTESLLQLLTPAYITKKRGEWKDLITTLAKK
SENP7 block – SENP7 protease inhibition | Q9BQF6 | recombinant SENP7, Z-RLRGG-aminoluciferin luminescence, 40 min | 330,000 tested, 1.5% active | inhibition, % at 5 µM | AID 434973;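 active means inhibition above about 50% at the single test dose, limit read from the data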
Target sequence (Q9BQF6 706-1050 limits assumed): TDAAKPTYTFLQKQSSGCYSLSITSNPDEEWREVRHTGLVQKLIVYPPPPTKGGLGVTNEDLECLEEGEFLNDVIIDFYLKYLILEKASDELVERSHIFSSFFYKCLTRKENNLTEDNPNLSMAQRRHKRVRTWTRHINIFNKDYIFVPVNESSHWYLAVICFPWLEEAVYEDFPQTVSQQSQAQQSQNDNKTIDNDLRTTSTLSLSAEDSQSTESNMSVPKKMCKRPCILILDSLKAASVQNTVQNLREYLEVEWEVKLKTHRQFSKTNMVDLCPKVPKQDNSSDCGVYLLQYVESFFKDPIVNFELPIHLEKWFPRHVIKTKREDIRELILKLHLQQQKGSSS
SENP6 block – SENP6 protease inhibition. Q9GZR1. Recombinant SENP6 catalytic domain, aminoluciferin luminescence. inhibition, % at 10 µM. 330,000 tested, 1.8% active. AID 2599;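 active means inhibition above about 50% at the single tested dose, limit read from the data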
SENP1 FRET inh – inhibitors of human SENP1 SUMO protease catalytic domain. inhibition, % at 10 µM. Q9P0U3. 360,000 tested, 0.21% active. recombinant SENP1 catalytic domain, CyPet-SUMO1-YPet FRET cleavage;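 active means inhibition at least 30% at 10 µM, raw YFP signal under a set limit, fluorescence ratio 0.5 to 1.5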
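Test system: hSENP1 catalytic domain, recombinant; Amount: 20 pM final SENP1 enzyme; Medium: Tris pH 8 buffer plus EDTA, NaCl, BME, BSA, NP40, catalase; Schedule: 50 min enzyme reaction, room temperature, light-protected; Technique: FRET fluorescence in CFP and YFP emission channels; Controls: no-enzyme wells low, DMSO-plus-enzyme wells high control.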
SENP8 block-2 – SENP8 (human) protease inhibition; Q96LD8; recombinant SENP8, Nedd8 substrate fluorescence; inhibition, % at 20 µM; 360,000 tested, 0.64% active; in the data active means inhibition mostly above about 40%, no sharp cut-off; inactive means mostly below about 27%
SENP8 confirm – confirmation of human SENP8 protease inhibitors; shares compounds with SENP7 block; Recombinant SENP8, Z-RLRGG-aminoluciferin luminescence, 60 min; inhibition, % at 12.5 µM; 6,200 tested, 40% active; AID 488912;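 active means mean inhibition across replicates above about 50%, limit read from the data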
SENP6 conf – human SENP6 inhibition, confirmed | shares compounds with SENP7 block | recombinant SENP6, Z-RLRGG-aminoluciferin luminescence | inhibition, % at 12.5 µM | 6,200 tested, 58% active
SENP7 conf – confirmation of human SENP7 protease inhibitors; shares compounds with SENP7 block; recombinant SENP7, Z-RLRGG-aminoluciferin luminescence, 40 min; inhibition, % at 12.5 µM; 6,200 tested, 69% active; AID 488917
Casp3 SENP sel – selectivity test for SENP inhibitors: human caspase-3 inhibition; shares compounds with SENP7 block; 6,200 tested, 60% active; purified caspase-3, Z-DEVD-aminoluciferin luminescence, 60 min; inhibition, % at 12.5 µM;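 active means mean inhibition above about 50%, limit read from the data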
Luc interf – luminescence interference (SENP counter-screen) | shares compounds with SENP7 block | Pre-incubated SENP8/Z-RLRGG-aminoluciferin, luciferase luminescence interference | inhibition, % at 12.5 µM | AID 488919 | 6,200 tested, 39% active;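 active means mean inhibition above about 50% when retested at one dose, limit read from the data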
Of the large screens only hits and unclear results are named; the others gave an inactive call (follow-up assays come after a bar, where shown).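 How the source made its calls, unless noted: active means mean inhibition above about 50% in the one-dose retest (limit read from the data); inactive means the rest.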

Cn1ccnc1SCC(=O)c1ccc(O)cc1	SENP6 block 55 | SENP8 confirm inactive | SENP6 conf inactive | SENP7 conf 67 | Casp3 SENP sel 80 | Luc interf 52
COc1ccc2oc(=O)c(C(=O)Nc3ccccc3C)cc2c1	SENP7 block 74, SENP6 block 65 | SENP8 confirm inactive | SENP6 conf inactive | SENP7 conf inactive | Casp3 SENP sel 50 | Luc interf inactive
C/C(=N\NC(=O)c1nn(C)c(C)c1Br)c1ccc(NC(=O)c2ccoc2C)cc1	SENP7 block 59.6 | SENP8 confirm inactive | SENP6 conf inactive | SENP7 conf inactive | Casp3 SENP sel inactive | Luc interf inactive
C=CC[n+]1ccc(/C=C2\C=Cc3cc(C)ccc3N2CC)c2ccccc21	none (no result: SENP8 block-1, SENP7 block, SENP6 block)
COc1cc(SC)ccc1C(=O)Nc1ccc(C)cc1C	SENP8 block-1 61.4, SENP7 block 70.2, SENP6 block 75.2 | SENP8 confirm inactive | SENP6 conf inactive | SENP7 conf inactive | Casp3 SENP sel inactive | Luc interf inactive
COc1ccc(C=C2C(=O)c3ccccc3C2=O)cc1O	SENP8 block-1 94.1, SENP7 block 96.2, SENP6 block 95.1 | SENP8 confirm 98.3 | SENP6 conf 98.4 | SENP7 conf 101.9 | Casp3 SENP sel 94.0 | Luc interf inactive
Cc1ccc(N=Cc2c(C)[nH]n(-c3nc4ccccc4[nH]3)c2=O)cc1	SENP8 block-1 86.2, SENP7 block 95.0, SENP6 block 93.9 | SENP8 confirm 87.8 | SENP6 conf 54.9 | SENP7 conf 93.6 | Casp3 SENP sel 95.2 | Luc interf 90.5
Cc1ccc2nc(/C=C/c3cccc(F)c3)ccc2c1	SENP6 block 50.2 | SENP8 confirm inactive | SENP6 conf inactive | SENP7 conf 55.9 | Casp3 SENP sel inactive | Luc interf 58.6
Oc1ccc(Cl)cc1N=Nc1ccccc1	SENP7 block 67.4, SENP6 block 73.3 | SENP8 confirm inactive | SENP6 conf inactive | SENP7 conf 80.4 | Casp3 SENP sel inactive | Luc interf inactive
COc1ccc2c(=O)c(-c3ccccc3)coc2c1	SENP8 block-1 75, SENP7 block 80, SENP6 block 79 | SENP8 confirm inactive | SENP6 conf 73 | SENP7 conf 93 | Casp3 SENP sel 84 | Luc interf inactive
O=C(COC(=O)c1ccc([N+](=O)[O-])s1)Nc1ccc(Cl)cn1	SENP6 block 65 | SENP8 confirm inactive | SENP6 conf inactive | SENP7 conf inactive | Casp3 SENP sel inactive | Luc interf inactive
CC(=O)OC1=C(O)C(=O)c2ccccc2C1=O	none (no result: SENP1 FRET inh, SENP8 block-2)
CCOc1ccc(-c2nc(-c3ccccc3C)no2)cc1	SENP8 block-1 95, SENP7 block 99, SENP6 block 93 (no result: SENP1 FRET inh, SENP8 block-2) | SENP8 confirm 70 | SENP6 conf 56 | SENP7 conf inactive | Casp3 SENP sel 78 | Luc interf inactive
O=C(C[C@@H]1C/C=C\CCCC(=O)OC[C@@H]2CCCN2C1=O)N[C@@H](CO)Cc1ccccc1	none
Cc1ccc(/C=N/Nc2ccc(C(=O)O)cc2)o1	SENP8 block-1 78.4, SENP7 block 70.8, SENP6 block 91.8 | SENP8 confirm 65.0 | SENP6 conf 57.9 | SENP7 conf 91.0 | Casp3 SENP sel 84.7 | Luc interf 82.1
COc1cc2c(cc1OC)C(c1ccccc1)N(Cc1ccc(S(=O)(=O)NC(=O)c3ccco3)cc1)CC2 (stereo unspecified)	none (no result: SENP8 block-1, SENP7 block, SENP6 block)
Cc1nc(-c2ccc([N+](=O)[O-])cc2)sc1C(=O)O	SENP8 block-1 92, SENP7 block 97, SENP6 block 91 | SENP8 confirm inactive | SENP6 conf inactive | SENP7 conf 101 | Casp3 SENP sel 97 | Luc interf 93
CCc1ccccc1NC(=O)CNC(=O)CSC(=S)N1CCCC1	none
Nc1c(Cl)ncnc1N/N=C/c1cccc(O)c1	SENP6 block 56.3 | SENP8 confirm inactive | SENP6 conf inactive | SENP7 conf 70.3 | Casp3 SENP sel 67.8 | Luc interf inactive
CC(C)C[C@H](NC(=O)OC(C)(C)C)C(=O)N/N=C/c1ccc2nccnc2c1	SENP7 block 51 | SENP8 confirm inactive | SENP6 conf inactive | SENP7 conf inactive | Casp3 SENP sel inactive | Luc interf inactive
O=C(NCCC(=O)N1CCN(S(=O)(=O)c2ccccc2Cl)CC1)Nc1ccccc1	none
CCc1ccn2cc(-c3cc(-c4ccccc4)no3)nc2c1	SENP8 block-1 90, SENP7 block 97, SENP6 block 93 | SENP8 confirm inactive | SENP6 conf 93 | SENP7 conf 77 | Casp3 SENP sel 62 | Luc interf inactive
COc1ccccc1C(=O)Nc1ccc2c(c1)CCCN2C(=O)c1cccs1	SENP7 block 55, SENP6 block 54 | SENP8 confirm 66 | SENP6 conf 64 | SENP7 conf 84 | Casp3 SENP sel 65 | Luc interf 58
CCSCCOC(=O)C1=C(C)N(C)C(=O)NC1c1ccc2c(c1)OCO2 (stereo unspecified)	none
Cc1nn(-c2ccccc2)c(Cl)c1/C=N/NC(=O)c1ccnn1C	SENP8 block-1 86.5, SENP7 block 94.1, SENP6 block 94.0 | SENP8 confirm 59.3 | SENP6 conf 80.8 | SENP7 conf 97.3 | Casp3 SENP sel 92.4 | Luc interf 54.8
CN(C)CCNc1ccc2ncn3c4ccc(O)cc4c(=O)c1c23	none (no result: SENP8 block-1, SENP7 block, SENP6 block)
COc1ccc(C(=O)O/N=C(\N)c2ccc(OC)c(OC)c2)c(OC)c1	none
Cc1ccc(C(=O)COC(=O)CN2C(=O)C3C4CCC(C4)C3C2=O)cc1C (stereo unspecified)	none
OC1COC(OCC2OC(OCc3ccccc3)C(O)C(O)C2O)C(O)C1O (stereo unspecified)	none
COc1ccc(-c2cc(C(=O)Nc3ccc(C)c(C)c3)no2)cc1	none
COc1cccc(NC(=O)c2cc3ccccc3oc2=O)c1	SENP8 block-1 90, SENP7 block 100, SENP6 block 94 | SENP8 confirm inactive | SENP6 conf inactive | SENP7 conf inactive | Casp3 SENP sel inactive | Luc interf inactive
CCn1c(COc2ccccc2C)nc2ccccc21	SENP8 block-1 58, SENP6 block 75 | SENP8 confirm inactive | SENP6 conf inactive | SENP7 conf 78 | Casp3 SENP sel 53 | Luc interf inactive
O=C(Cn1cnc2ccccc2c1=O)c1ccc(Cl)cc1	none (no result: SENP8 block-1, SENP7 block, SENP6 block)

High-throughput results from PubChem BioAssay.
